OX1R antag-1: antagonists of human orexin 1 receptor (OX1R). Orexin/Hypocretin receptor type 1 (Homo sapiens), O43613. OX1R-expressing cells, FRET antagonist read-out. inhibition, % at 6.6 µM. 1.8% of 330,000 active; in the data active = inhibition mostly above about 38%, no sharp cut-off; inactive = mostly below about 40%;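 also: 0% = agonist challenge alone and 100% = reference antagonist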
CHO parental Ca: ATP-evoked calcium signal inhibitors, parental CHO, primary screen, counter-screen for OX1R antagonist project, cell-based, fluorescence, Fluo-8 calcium dye. 0.63% of 330,000 active. parental CHO-K1, ATP-induced calcium, Fluo-8 fluorescence. inhibition, % at 5.6 µM;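 active = inhibition above that plate's mean sample inhibition plus 3 SD, cut at about 26% in these data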;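 also: 0% = ATP-challenged DMSO wells and 100% = DMSO wells without ATP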
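material = parental CHO cells | also added = ATP as calcium-mobilizing challenge | dosing = single point at 5.6 µM | detection = intracellular calcium via Fluo-8 no-wash fluorescent dye | read-out = % inhibition | benchmarks = low control ATP plus DMSO, high control DMSO only | repeats = one well per compound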
TAAR1 antagonist: human TAAR1 antagonists, primary screen, Fluo-8 calcium fluorescence, CHO RD-HGA16 cells; Trace amine-associated receptor 1 (Homo sapiens), Q96RJ0; antagonist; inhibition, % at 3 µM; 1.5% of 360,000 active; AID 624466, 2012;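 active = inhibition above a per-plate cutoff, the mean inhibition of test compounds on that plate plus 3 SD, cut at about 49% in these data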;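 also: 0% = DMSO plus EC80 beta-PEA response and 100% = DMSO alone without agonist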
Target sequence (Q96RJ0 whole entry, looked up): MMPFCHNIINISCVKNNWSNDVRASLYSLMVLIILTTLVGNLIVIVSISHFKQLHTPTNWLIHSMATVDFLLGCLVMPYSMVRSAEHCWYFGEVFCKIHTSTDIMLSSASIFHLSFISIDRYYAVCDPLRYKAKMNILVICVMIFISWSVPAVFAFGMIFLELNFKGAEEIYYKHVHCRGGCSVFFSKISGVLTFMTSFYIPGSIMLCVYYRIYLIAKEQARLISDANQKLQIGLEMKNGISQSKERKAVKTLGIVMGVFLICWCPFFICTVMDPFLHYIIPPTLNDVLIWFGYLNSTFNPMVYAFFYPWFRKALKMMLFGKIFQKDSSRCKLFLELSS
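Test system: hTAAR1-expressing CHO RD-HGA16 cells, Gα16-coupled; Probe or stimulus: EC80 β-phenethylamine stimulus; Compound dosing: single nominal final test compound concentration of 3 µM; Timing: 140 s kinetic read after compound, 140 s after agonist; Signal: Fluo-8 calcium-sensitive fluorescence; Measure: % inhibition of agonist calcium response; Controls: DMSO and EC80 PEA controls.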
TAAR1 ag: human TAAR1 agonists, primary screen, Fluo-8 calcium fluorescence, CHO RD-HGA16 cells. Trace amine-associated receptor 1 (Homo sapiens), Q96RJ0. vehicle wells 0%, saturating PEA agonist 100%. activation, % at 3 µM. 0.99% of 360,000 active;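 active = activation above the mean activation of all test compounds in the run plus 3 SD, cut at about 38% in these data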
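Benchmarks: low control DMSO, high control PEA (EC100); System: CHO RD-HGA16 cells carrying human TAAR1 plus Gα16; Detection: Fluo-8 fluorescence, 5 s baseline then 140 s kinetic read; Schedule: 17-24 h plating, Fluo-8 75 min 37 °C, 30 min RT; Read-out basis: % activation from peak over basal fluorescence ratio, DMSO-to-PEA scaled.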
OX1R antag-2: OX1R (HCRTR1) antagonists, primary screen, fluorescence, CHO/OX1R cells, Fluo-8 calcium, orexin A. Orexin/Hypocretin receptor type 1 (Homo sapiens), O43613. Fluo-8 calcium fluorescence. inhibition, % at 5 µM. 0.43% of 330,000 active. AID 434989, 2010;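 active = inhibition above its plate's threshold, mean inhibition of all tested compounds on the plate plus 3 SD, cut at about 37% in these data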;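 also: 0% = orexin A challenge wells and 100% = SB-334867-A antagonist wells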
GalR3 antagonist: GalR3 antagonists in HEK293 cells, primary screen, cell-based, fluorescence readout | Galanin receptor type 3 (Homo sapiens), O60755 | HEK293 GalR3-CNG cAMP membrane potential fluorescence; galR3 body fused to GalR1 C-terminus | inhibition, % at 3 µM | 0.44% of 360,000 active;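 active = inhibition above the screen-wide average plus 3 SD, cut at about 13% in these data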;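 also: forskolin and galanin both at EC90 stimulate the cells; cAMP rise reported by CNG channel membrane potential dye signal; 0% = forskolin plus galanin with DMSO and 100% = forskolin alone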
Active calls of the source: *; . = not tested or not shown. In the library only some 4.3% were active in any assay of this set; here they are far more common.

SMILES	OX1R antag-1	CHO parental Ca	TAAR1 antagonist	TAAR1 ag	OX1R antag-2	GalR3 antagonist
COc1ccccc1NC(=O)C1CCCCN1S(=O)(=O)c1ccc(F)cc1 (stereo not drawn)	57*	-15	-5	8	4	-2
COc1cc2c(C)nc3c(c(C)nn3-c3ccccc3)c2cc1OC	19	-8	-20	0	-7	-5
COC(=O)c1cc2c(c3c4cc(C)ccc4n(S(=O)(=O)c4cccc(C)c4)c13)C(=O)N(Cc1ccccc1OC)C2	.	.	-34	0	.	-4
CCN(Cc1nc2cc(Cl)ccc2c(=O)[nH]1)C(=O)c1nn(C)c(=O)c2ccccc12	38*	-12	7	2	-15	-3
COc1ccc([N+](=O)[O-])cc1NCc1c(F)cccc1F	.	.	-6	1	.	-6
CN[C@@H]1CC[C@H](c2ccc(Cl)c(Cl)c2)c2ccccc21	.	.	6	45*	.	-15
COc1ccc(F)cc1-c1cc(C(=O)NCc2cc(C(F)(F)F)cc(C(F)(F)F)c2)[nH]n1	.	.	-23	4	.	-4
CCCN1C(=O)c2ccc(C(=O)Nc3nccs3)cc2C1=O	45*	-6	27	6	-7	-4
O=C1CCCN1CCCNc1nc(NCc2ccccc2)nc2ccsc12	.	.	105*	129*	.	-11
COc1ccc(Cn2c(C)cc(O)cc2=O)cc1	.	.	9	0	.	-8
COc1cc(/C=C(\C#N)c2nc3ccccc3[nH]2)cc(Br)c1OCc1ccc(F)cc1	13	-3	45	9	-19	7
COC(=O)c1ccc(Cn2c(C)c(C(=O)NCc3ccco3)sc2=O)o1	.	.	-22	1	.	4
COc1ccc(C(=O)CSc2nc(C)cc(C)n2)cc1C	37	8	-4	4	3	-14
O=C(Nc1ccccc1C(=O)N1CCCCCC1)c1cccc([N+](=O)[O-])c1	53*	-30	-13	2	-8	2
CCO/C=C1\SC(=S)N(c2ccc(Cl)cc2)C1=O	2	-5	2	2	-5	-4
CCn1cc(Cl)c(C(=O)N2N=C(c3ccc4ccccc4c3)CC2c2ccccc2O)n1 (stereo not drawn)	4	60*	28	9	12	-6
CCCCCNC(=O)C1C(=O)Nc2ccccc2C(=O)N1c1c(C)cccc1C (stereo not drawn)	.	.	8	1	.	-4
COc1ccc(CCn2c(C)cc(C(=O)COC(=O)c3ccc(O)cc3O)c2C)cc1	.	.	65*	10	.	-6

Compound activity: PubChem, The Scripps Research Institute Molecular Screening Center
